Results of several laboratories.
Compare with care: the assays were run in different laboratories.
Target: Serine/threonine-protein kinase Nek2 (NEK2, Homo sapiens, UniProt P51955)
Sequence (P51955 1-445, as in one of the studies): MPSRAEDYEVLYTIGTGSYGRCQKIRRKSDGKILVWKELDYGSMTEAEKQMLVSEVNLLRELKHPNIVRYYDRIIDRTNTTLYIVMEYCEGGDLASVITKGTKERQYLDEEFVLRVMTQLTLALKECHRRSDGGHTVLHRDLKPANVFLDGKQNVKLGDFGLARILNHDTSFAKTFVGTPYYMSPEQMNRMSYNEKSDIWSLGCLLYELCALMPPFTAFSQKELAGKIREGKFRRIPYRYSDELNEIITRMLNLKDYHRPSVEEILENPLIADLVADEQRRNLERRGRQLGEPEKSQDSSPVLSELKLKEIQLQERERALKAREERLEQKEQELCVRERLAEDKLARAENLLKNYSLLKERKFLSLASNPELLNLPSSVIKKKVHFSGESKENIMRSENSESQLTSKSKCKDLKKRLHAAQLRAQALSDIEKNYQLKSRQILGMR

CCN(CC)CCNC(=O)c1c(C)[nH]c(/C=C2\C(=O)Nc3ccc(F)cc32)c1C — inhibition (enzyme activity; inhibitor; 0.3 µM): 9%
CC/C(=N\NC(=O)NCc1cccc(O)c1)c1ccc(O)c(C)c1O — inhibition (enzyme activity; inhibitor; 0.1 µM): -2.4%
Cn1c(=O)n(-c2ccc(C(C)(C)C#N)cc2)c2c3cc(-c4cnc5ccccc5c4)ccc3ncc21 — remaining activity (enzyme activity; inhibitor; 10 µM): 145%
Cc1c(NC(=O)c2cc(C(N)=O)nc3cc(F)ccc23)c(C(F)(F)F)nn1Cc1ccc(C(C)(C)C)cc1 — remaining binding (cell-free assay; competition with immobilised ligand; 1 µM): 100%
CC(C)(C)C(=O)c1sc(NC2CCCCC2)nc1N — remaining activity (enzyme activity; inhibitor; 10 µM): 93%
Cn1c2c(Cl)c(Cl)ccc2c2cc(N)[nH]c(=O)c21 — ΔTm (thermal stability; DSF; 10 µM): 1.8 °C
CN(C(=O)c1ccccc1)c1cc(N(C)c2ccc3c(c2)CCc2ccc(C(=O)NCCN4CCOCC4)cc2C3=O)ccc1F — remaining binding (cell-free assay; competition with immobilised ligand; 1 µM): 96%
CC(C)c1ccc(NC(=O)c2cccs2)c(-c2nc3ccccc3[nH]c2=O)c1 — activity vs control (enzyme activity; inhibitor; 1 µM): 93%
COc1cc2ncnc(Nc3ccc(F)c(Cl)c3)c2cc1OCCCN1CCOCC1 — remaining signal (cell-free assay; 0.5 µM): 98.4%
FC(F)(F)c1ccc2c(c1)nc(-c1cccnc1)n2C1CC1 — remaining binding (cell-free assay; competition with immobilised ligand; 1 µM): 100%
Cn1c2c(c3ccc(Cl)c(Cl)c31)C(C#N)C1(CCOCC1)NC2=O (stereo not shown) — ΔTm (thermal stability; DSF; 10 µM): -0.2 °C
COc1cc2ncnc(Nc3ccc(Oc4ccccc4)c(C)c3C)c2cc1OC — inhibition (enzyme activity; inhibitor; 1 µM): 1%
CNCc1ccc(-c2cc(-c3nc(-c4ccc(S(=O)(=O)C(C)C)cc4)cnc3N)on2)cc1 — inhibition (enzyme activity; inhibitor; 0.4 µM): 0%
CC1(C)NC(=O)c2[nH]c3c(Cl)c(Cl)ccc3c2C1C#N (stereo not shown) — ΔTm (thermal stability; DSF; 10 µM): -0.8 °C
Cc1cnc(NC2CCOCC2)nc1-n1cnc(C(=O)NC(CN)c2cc(F)cc(Cl)c2)c1 (stereo not shown) — remaining activity (enzyme activity; inhibitor; radiometric; 1 µM): 36%
Nc1ncnc2occ(-c3ccc(NC(=O)Nc4cc(C(F)(F)F)ccc4F)cc3)c12 — remaining signal (cell-free assay; inhibitor; 20 µM): 2.1%
Cc1cc(NC(=O)c2cccc3cc(-c4cccc5[nH]nc(N)c45)ccc23)ccc1F — activity vs control (enzyme activity; inhibitor; 0.1 µM): 99%
Cc1c(NC(=O)c2cc(C(N)=O)nc3cc(F)ccc23)c(C(F)(F)F)nn1Cc1ccc(C#N)cc1 — remaining binding (cell-free assay; competition with immobilised ligand; 1 µM): 100%
FC(F)(F)Oc1cccc(-c2cnc3ccc(-c4ccncc4)nn23)c1 — activity vs control (enzyme activity; inhibitor; radiometric; 5 µM): 88%
